The target of experiment [1] is T1, Kynurenine 3-monooxygenase (Rattus norvegicus, UniProt O88867). Briefly: Inhibition of rat kidney Kynurenine 3-hydroxylase. The procedure, abridged:
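The enzyme source was a crude mitochondrial fraction from rat kidney. The assay used 0.1 M K-phosphate pH 7.4 with 100 µM L-kynurenine plus 0.1 µCi L-[3-3H]kynurenine, 200 µM NADPH, and an NADPH-regenerating system, with 30 µg protein. Inhibitor was preincubated 15 min at 37 °C, then the reaction ran 10 min at 37 °C. Charcoal removed substrate and 3H2O was counted.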

The target of experiment [2] is Kynurenine 3-monooxygenase (Rattus norvegicus) (UniProt O88867). As to the kind of experiment: Compound was evaluated for ex vivo inhibition of Kynurenine 3-hydroxylase activity in liver of rat after injecting perorally. It counts as tissue-based. Summed up: (§1)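 Rats got oral doses in 0.1% Tween-80 suspension (0.5 mL/100 g), five or six doses with four or five animals per dose, and were decapitated 2 h later. Kidney or liver was homogenized in 9 volumes of 0.32 M sucrose/5 mM Tris-HCl pH 7.4 with 0.5 mM PMSF. 25 µL homogenate was assayed by [3H]water release with 2 min incubation.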

Experiment [3] shares this target. As to the kind of experiment: Compound was evaluated for ex vivo inhibition of Kynurenine 3-hydroxylase activity in kidney of rat after injecting perorally. Type of experiment: tissue-based. The procedure, abridged:
as §1

The target in experiment [4] is T1, Kynurenine 3-monooxygenase. Briefly: Inhibitory constant against Kynurenine 3-hydroxylase. The procedure, abridged:
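Competitive-inhibition kinetics on rat kidney crude mitochondrial kynurenine 3-hydroxylase. L-[3-3H]kynurenine saturation experiments with NADPH 200 μM plus a glucose 6-phosphate regenerating system, in 0.1 M potassium phosphate pH 7.4 at 37 °C. No preincubation; the enzyme was added to start the reaction. Read-out was tritiated water counted after charcoal removal of substrate. Ki was taken from replots of apparent Km versus inhibitor concentration; three experiments.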

The test system of experiment [5] is Kynurenine 3-monooxygenase (Meriones unguiculatus). Briefly: Compound was evaluated for ex vivo inhibition of Kynurenine 3-hydroxylase activity in brain from Gerbils after injecting perorally. As to conditions: Gerbillinae.
Experiment [6] has the same test system. Briefly: Compound was evaluated for ex vivo inhibition of Kynurenine 3-hydroxylase activity in Kidney from Gerbils after injecting perorally. As to conditions: Gerbillinae.
The test system is the same in experiment [7]. As to the kind of experiment: Compound was evaluated for ex vivo inhibition of Kynurenine 3-hydroxylase activity in Liver from Gerbils after injecting perorally. The settings on record: Gerbillinae.

T1 sequence (O88867 whole entry): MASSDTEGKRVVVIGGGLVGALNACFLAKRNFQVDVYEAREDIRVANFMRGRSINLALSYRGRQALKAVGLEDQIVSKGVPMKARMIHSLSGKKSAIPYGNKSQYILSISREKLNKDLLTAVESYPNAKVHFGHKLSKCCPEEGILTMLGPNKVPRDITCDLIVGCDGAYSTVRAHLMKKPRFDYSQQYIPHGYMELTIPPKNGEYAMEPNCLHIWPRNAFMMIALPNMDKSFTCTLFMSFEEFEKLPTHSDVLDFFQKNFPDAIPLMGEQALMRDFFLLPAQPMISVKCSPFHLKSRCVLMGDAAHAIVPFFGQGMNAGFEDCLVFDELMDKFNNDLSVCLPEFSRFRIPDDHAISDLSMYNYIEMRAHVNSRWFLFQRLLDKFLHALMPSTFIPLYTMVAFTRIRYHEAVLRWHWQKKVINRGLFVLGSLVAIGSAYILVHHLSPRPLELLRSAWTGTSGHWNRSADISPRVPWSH
Chain of Kynurenine 3-monooxygenase (Rattus norvegicus) (O88867 whole entry, looked up): as the sequence (O88867 whole entry) above

One may read the IC50 as the concentration at which inhibition is half-maximal. For `NC(CC(=O)c1cccc([N+](=O)[O-])c1)C(=O)O` (stereo unspecified), the IC50 in experiment [1] came out at 774 nM.
A word on the ED50: it is the dose that gives a 50% effect, or the effect in half of the subjects. A lower ED50 goes with an effect at a small dose. On to `Nc1ccc(S(=O)(=O)Nc2nc(-c3cc(C(F)(F)F)ccc3F)cs2)cc1`, for which the 50% effective dose (ED50) in experiment [2] came to 4.6 µmol/kg; in experiment [3], 1.1 µmol/kg. In addition, half-maximal inhibition in experiment [1] (IC50) was put at 19 nM.
As for `O=[N+]([O-])c1cccc(-c2csc(NS(=O)(=O)c3ccc(Cl)c(Cl)c3)n2)c1`, 120 nM corresponded to half-maximal inhibition in experiment [1] (IC50). That is a sub-micromolar value.
Still for that read-out and setting: for `Cc1ccc(S(=O)(=O)Nc2nc(-c3ccc(O)c(C)c3)cs2)cc1` the value was 114 nM; for `Nc1ccc(S(=O)(=O)Nc2nc(-c3cccc([N+](=O)[O-])c3)cs2)cc1`, 40 nM; for `Cc1ccc(S(=O)(=O)Nc2nc(-c3ccccc3)cs2)cc1`, 470 nM.
Still for that read-out and setting: next, `O=C(O)CCC(=O)c1cccc([N+](=O)[O-])c1`: 5770 nM; `Cc1ccc(S(=O)(=O)Nc2nc(-c3ccc(Cl)c(Cl)c3)cs2)cc1`: 56 nM.
On the same count and under the same terms, next, `Cc1ccc(S(=O)(=O)Nc2nc(-c3ccc(Cl)cc3)cs2)cc1`: 56 nM; `O=[N+]([O-])c1cccc(-c2csc(NS(=O)(=O)c3ccccc3)n2)c1`: 200 nM.
`CC(C)c1ccc(S(=O)(=O)Nc2nc(-c3cccc([N+](=O)[O-])c3)cs2)cc1` came in with a half-maximal inhibitory concentration (IC50) in experiment [1] of 990 nM.
On the same count and under the same terms, next, `COc1ccc(-c2csc(NS(=O)(=O)c3ccc(C)cc3)n2)cc1`: 240 nM; `O=[N+]([O-])c1cccc(-c2csc(NS(=O)(=O)c3ccc(Cl)cc3)n2)c1`: 84 nM.
Turning to `COc1ccc(S(=O)(=O)Nc2nc(-c3cccc([N+](=O)[O-])c3)cs2)cc1`, the 50% effective dose (ED50) in experiment [2] stood at 9 µmol/kg; in experiment [3] it was 3 µmol/kg. In experiment [1], this molecule showed a half-maximal inhibitory concentration (IC50) of 51 nM.
As usually defined, the Ki is a measure of affinity in units of concentration, obtained from inhibition or displacement. Higher therefore signals lower affinity. As to `NC(CC(=O)c1ccc(Cl)c(Cl)c1)C(=O)O` (stereo unspecified), the figures for the ED50 in experiment [2] and in experiment [3] were 222 µmol/kg and 25.1 µmol/kg, respectively. Further, the Ki in experiment [4] turned out to be 95 nM. Also, the IC50 in experiment [1] came out at 237 nM.
For `O=C(O)c1[cH-]c(-c2cccc([N+](=O)[O-])c2)[o+]n1`, the midpoint of inhibition in experiment [1], the IC50, lay at 2680 nM.
For `COc1ccc(S(=O)(=O)Nc2nc(-c3cccc([N+](=O)[O-])c3)cs2)cc1OC`, the Ki in experiment [4] turned out to be 4.8 nM. In experiment [1], this molecule registered an IC50 of 37 nM.
Turning to `O=[N+]([O-])c1cccc(-c2cc(-c3nn[nH]n3)no2)c1`, 1160 nM corresponded to half-maximal inhibition in experiment [1] (IC50).
Regarding `COc1ccc(S(=O)(=O)Nc2nc(-c3cc(C(F)(F)F)ccc3F)cs2)cc1OC`, the ED50 stood at 5.3 µmol/kg in experiment [2]; 5.2 µmol/kg in experiment [5]; 1.8 µmol/kg in experiment [6]; 6.6 µmol/kg in experiment [3]; 0.9 µmol/kg in experiment [7]. Besides, the IC50 in experiment [1] was found to be 39 nM.
Consider `Cc1ccc(S(=O)(=O)Nc2nc(-c3cccc([N+](=O)[O-])c3)cs2)cc1`, for which the ED50 in experiment [2] is 33.4 µmol/kg; in experiment [3], 13.3 µmol/kg. Besides, in experiment [1], the 50% inhibitory concentration (IC50) came to 48 nM.
`Cc1ccc(-c2csc(NS(=O)(=O)c3ccc(C)cc3)n2)cc1` gave a 50% inhibitory concentration (IC50) in experiment [1] of 76 nM.

The values above are taken from ChEMBL document CHEMBL1130431, “Synthesis and biochemical evaluation of N-(4-phenylthiazol-2-yl)benzenesulfonamides as high-affinity inhibitors of kynurenine 3-hydroxylase” (J Med Chem, 1997).
